High-throughput results deposited in PubChem BioAssay by several laboratories.
MT stabilizer – microtubule stabilizers in HeLa cells | HeLa tubulin immunostaining HCS, 24 h; share of cells brighter than vehicle mean+2SD | % tubulin-high responders, % at 10 µM | actives 0.83% (n = 200,000);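 active = plate Z-score above 3 for both tubulin-high and condensed-nucleus cell shares, with cell loss under 80%, at 10 µM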;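 note: anti alpha tubulin signal scored within the nucleus-defined area of each cell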
Dynein cargo inh – blocks dynein driven cargo transport along microtubules; 3617.4 mouse cells, GR-EGFP nuclear translocation imaging; test concentration mostly 20 µM; stimulated with dexamethasone, 1 µM; stronger effect = lower value; z-score, hits read low; actives 0.47% (n = 220,000);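 active = plate z-score of nuclear minus cytoplasmic receptor signal below a set negative limit, without overly bright fluorescence or cell loss, cut at about -3.5 in these data, passing the limit was not always enough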;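 note: z-score of nuclear minus cytoplasmic ring GR-EGFP intensity difference per well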
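Buffer or medium: Induction medium lacking tetracycline, stripped serum | Also added: Dexamethasone agonist, 1.0 µM final, for 30 min | Timing: 48 h induction, 1 h compound, 30 min dex at 37 °C | Detection: Formaldehyde fixation, Hoechst nuclear stain, 10x automated fluorescence imaging | Measure: Nuclear versus cytoplasmic GR-EGFP signal, averaged per well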
CHOP inhibitor – inhibitors of CHOP induction in ER stress response; actives 3.8% (n = 220,000); CHO-K1 CHOP-promoter luciferase, tunicamycin-induced, 15-18 h; inhibition, % at 10 µM;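 active = compounds that reduced the stress-induced luciferase reporter signal by more than about 70% of percent inhibition, limit read from the data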;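 note: 0% = tunicamycin plus vehicle and 100% = wells without tunicamycin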
Autophagy mod – alters autophagy in cells; calls only at 10 µM (by protocol); MEF GFP-LC3 puncta imaging; test concentration mostly 10 µM; actives 0.98% (n = 190,000); AID 463193;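 active = percentage of spot-positive cells more than 3 SD above its plate mean, without a fluorescence outlier flag or 80% toxicity; inconclusive = no clear call, values can overlap the other calls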;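 note: spot-positive cell cutoff set from DMSO-treated cells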
bCat nuc transl – alters nuclear translocation of beta-catenin in HeLa cells; actives 0.3% (n = 190,000); AID 1665; immunofluorescence imaging; nuclear translocation activity, % at 5 µM;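 active = nuclear translocation activity above 50% at 5 µM, with a well cell count of 50 or more; inconclusive = wells under 50 cells across six images, flagged as toxic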;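 note: per-cell ratio of nuclear to cytoplasmic median beta-catenin stain intensity; plate controls were DMSO negative control for no effect and GSK-3 inhibitor IX positive control for full effect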
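assay system = human HeLa cells, endogenous beta-catenin | times = compound treatment 24 h, 37°C, 5% CO2 | detection = Anti-beta-catenin immunofluorescence on PFA-fixed, Triton-permeabilized cells, DAPI nuclei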
Lmaj promast – reduces viability of Leishmania major promastigotes. resazurin fluorescence viability. inhibition, % at 10 µM. actives 9% (n = 200,000). AID 1063; in the data active = inhibition above about 50%;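 note: promastigotes grown with compound for 44 hours at 28 °C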
Active calls of the source: *; i = inactive; ? = inconclusive; / = not tested or not shown; + = active, no number. The list is not random: actives were taken first. Their share in the collection is about 12%.

SMILES	MT stabilizer	Dynein cargo inh	CHOP inhibitor	Autophagy mod	bCat nuc transl	Lmaj promast
CCCc1cc(=O)[nH]c(SCC(=O)NC2CCCc3ccccc32)n1 (centres undefined)	/	-0.385	54.9	/	-0.6	/
CCOc1cc(/C=C2\CCCC(C(=O)C(F)(F)F)=C2O)ccc1O	3.1	0.697	74.8*	i	0.3	15.1
CC(=O)c1c(C(C)=O)c(C)n(-c2nc(-c3ccc(C)c(C)c3)c(C)s2)c1C	2.7	-0.331	75.9*	i	-1.7	6.6
COc1ccccc1N1CCN(C(=O)c2ccc3[nH]c4c(c3c2)CCCC4)CC1	1.6	-1.39	34.9	i	0.5	9.3
COc1cccc(C2C3=C(CC(C)(C)CC3=O)Nc3cc4c(cc32)OCO4)c1 (centres undefined)	2.9	-0.361	12.8	i	/	100.0*
O=C1CCC(C(=O)N2CCCC(C(=O)c3ccc4c5c(cccc35)CC4)C2)=NN1 (centres undefined)	32.6*	-0.0362	-1.3	i	-1.2	0.6
O=C(CN(c1ccc(Br)cc1)S(=O)(=O)c1ccc(Cl)c([N+](=O)[O-])c1)NCCc1ccccc1	3.4	0.0285	31.6	i	1.4	-5.4
Cc1cc(C(=O)Nc2ccc(S(=O)(=O)N3CCCC3)cc2)cs1	2.4	0.0742	12.4	i	-0.8	72.8*
CCc1nnc(NC(=O)CSc2nc(-c3ccccc3)c(-c3ccccc3)o2)s1	20.3	-0.627	84.1*	i	6.6	11.8
Cc1cccc(C)c1OCCNC(=O)C(=O)NCc1ccco1	10.5	-0.21	-0.6	i	59.4*	-0.5
O=C(C(Cc1ccc(Cl)cc1)NS(=O)(=O)c1ccccc1)N1CC[C@@]2(O)CCCC[C@H]2C1 (some centres undefined)	2.3	-0.192	53.7	i	0.7	51.4*
COC(=O)C1CC(O)CN1C(=O)Nc1ccccc1 (centres undefined)	4.1	0.37	-3.5	i	0.0	-6.3
CN1/C(=C\C(=O)COC(=O)c2ccc(O)c(O)c2)C(C)(C)c2ccccc21	3.7	-1.88	41.7	i	-1.4	8.4
CC(COc1ccccc1)N1CCC(CO)(Cc2ccccc2)CC1 (centres undefined)	3.3	-1.21	17.4	i	-2.3	60.3*
CN(C)c1ccc(/C=C/c2ccc3ccccc3n2)cc1	/	0.449	77.8*	/	-4.6	/
CCOC(=O)c1ccc(NC(=S)N(CCCN2CCCC2)Cc2cccs2)cc1	4.7	-0.517	18.9	i	-2.1	81.7*
CCc1ccccc1NC(=O)/C(C#N)=C/c1ccc(Sc2ccccc2)o1	2.5	-0.045	5.1	i	/	92.9*
Cn1cc([N+](=O)[O-])c(C(=O)Nc2ccn(Cc3c(F)c(F)cc(F)c3F)n2)n1	2.1	-1.23	48.5	i	-0.1	-2.7
O=C(/C=C/c1ccc2c(c1)OCO2)Nc1cc(S(=O)(=O)N2CCOCC2)ccc1N1CCOCC1	2.3	-1.45	40.6	i	/	63.8*
O=C(c1ccc(S(=O)(=O)N2CCC(c3nc4ccccc4s3)CC2)cc1)N1CCCCC1	4.4	1.36	/	i	/	-2.2
CCN(c1ccccc1)S(=O)(=O)c1ccc(F)cc1C	1.9	1.39	23.1	i	/	32.4
Cc1ccc(NS(=O)(=O)c2cccc(C(=O)Nc3cc(C)on3)c2)cc1	4.2	-0.572	17.8	i	-0.6	90.6*
Cc1nc2ccccc2c(=O)n1NC(=O)c1ccc([N+](=O)[O-])cc1	2.7	1.69	4.9	i	2.7	-7.1
CCOC(=O)/C(C#N)=C/c1cc2ccccc2nc1Cl	2.1	0.000139	8.3	i	/	3.7
C=CCOc1c(Cl)cc(CNc2ccc(N(C)C)cc2)cc1OC	31.6*	-0.885	-54.0	i	4.1	100.8*
SMILES	MT stabilizer	Dynein cargo inh	CHOP inhibitor	Autophagy mod	bCat nuc transl	Lmaj promast
CSC(=O)NC(=O)NC(=O)c1ccc([N+](=O)[O-])cc1	/	-0.0931	-1.6	/	-0.3	/
Cc1nc(NCc2ccccc2)[nH]c(=O)c1CCC(C)C	3.9	0.447	75.5*	i	3.3	8.8
CCOc1nc(NC(=O)NS(=O)(=O)Oc2cccc(Cl)c2)nc(-c2ccccc2)n1	4.1	1.64	9.8	i	-3.8	-4.8
Cc1c(-c2nc(N)nc(Nc3ccccc3)n2)oc2ccccc12	24.7*	-0.139	34.0	i	-1.2	2.1
CC(=O)Nc1ccc(NC(=O)C(C)OC(=O)CN(C)S(=O)(=O)c2ccc(Cl)cc2)cc1 (centres undefined)	2.2	1.91	-25.4	i	/	-1.4
O=C(c1n[nH]c2ccccc12)N1CCN(c2ccc(F)cc2)CC1	6.8	-0.138	1.7	i	-1.8	12.2
CCc1cccc(C)c1NC(=O)CO/N=C(\C)c1cc2ccccc2o1	2.0	-0.0485	42.5	i	/	70.2*
CCOc1ccc(N=c2cc(-c3ccc(OC)cc3)oc3ccccc23)cc1	5.1	0.0571	11.1	i	-1.6	29.7
CCOc1ccccc1CNn1nnnc1N	3.7	-1.08	-4.8	i	1.0	-4.8
CCC(C)NC(=O)c1ccccc1NC(=O)C1COc2ccccc2O1 (centres undefined)	4.4	-0.119	-1.5	i	-2.4	8.7
CCOC(=O)C1=NN(C(=O)Cc2ccccc2)C(O)(C(C)(C)C)C1 (centres undefined)	1.2	-0.737	17.5	i	0.5	-6.2
Cc1ccc(-n2c(C)cc(/C=N/NC(=O)c3ccc(CN4CCOCC4)cc3)c2C)cc1	3.3	0.557	12.1	i	1.2	53.1*
CCOC(=O)C1(Nc2nccs2)Sc2ccccc2NC1=O (centres undefined)	38.7	-0.915	/	i	3.4	9.4
COc1ccc(C(=O)c2cc([N+](=O)[O-])ccc2N2CCN(C)CC2)cc1	13.7*	1.95	-18.5	+	73.7*	6.5
COc1ccc(-c2csc(NC(=O)CSc3ncn[nH]3)n2)cc1OC	4.6	3.24	6.3	i	1.1	4.1
CC12CN(C(=S)Nc3ccccc3)CC(C)(CN(C(=S)Nc3ccccc3)C1)C2=O	/	-0.0952	30.3	i	-0.1	-1.6
COC(=O)C1C(=O)C2=C(CC1C)NC(C)=C(C(=O)OC1CCCC1)C2c1ccc(N(C)C)cc1 (centres undefined)	2.8	-0.824	-18.2	i	2.9	58.9*
Cc1cccc(Nc2nc(-c3c(C)nc4ccccn34)cs2)c1	21.3*	1.37	77.1*	i	38.2	47.9
C=CCOC(=O)c1[nH]c2c(c1C)C(=O)CC(c1cc(OC)c(OC)c(OC)c1)C2 (centres undefined)	3.3	0.715	/	i	5.2	7.5
CCc1ccc2nc(Nc3nc(COC)cc(=O)[nH]3)nc(C)c2c1	1.8	-0.651	15.7	i	0.2	11.6
Nc1cc(C(=O)c2ccccc2)ccc1N1CCOCC1	2.2	-0.921	6.7	i	-1.4	53.7*
CCN1CCN(Cc2ccc(OC)c(OCc3ccccc3)c2)CC1	3.2	-1.06	10.7	i	0.1	16.8
CC(OC(=O)C1CCN(S(=O)(=O)c2ccc(Cl)cc2)CC1)C(=O)N1CCc2ccccc21 (centres undefined)	7.7	1.03	12.9	i	-4.6	97.8*
Cc1ccccc1NC(=O)C1Cc2ccccc2CN1C(=O)OCc1ccccc1 (centres undefined)	2.3	-0.554	35.9	i	-4.7	92.1*
